Results on three compounds are retold here after article PMC10883374 (Science Advances, 2022).

Experiment [1] deals with F135A mutant dSAMTOR (Drosophila melanogaster, UniProt Q9W138, F135A). Put plainly: ITC ligand binding, F135A dSAMTOR. As to conditions: ITC. A digest of the protocol:
(§1)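 Tag-free dSAMTOR, expressed as His6-SUMO fusion in E. coli BL21(DE3), purified by Ni-NTA and gel filtration into 10 mM Hepes pH 7.5, 150 mM NaCl, 1 mM DTT. At 25°C, 1 mM SAM or SAH was titrated into 0.2 mM protein over 20 injections, with a background titration into buffer. Single-site fit gave Kd, ΔH and n; ΔG and ΔS were calculated. Runs: three for measurable binding, two for undetectable binding.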

For experiment [2], the target named is D162A mutant dSAMTOR (Drosophila melanogaster, UniProt Q9W138, D162A). Kind of experiment: ITC ligand binding, D162A dSAMTOR. As to conditions: 25°C, ND = not detected. The essentials: as §1
D162A mutant dSAMTOR, sequence (Q9W138 whole entry D162A): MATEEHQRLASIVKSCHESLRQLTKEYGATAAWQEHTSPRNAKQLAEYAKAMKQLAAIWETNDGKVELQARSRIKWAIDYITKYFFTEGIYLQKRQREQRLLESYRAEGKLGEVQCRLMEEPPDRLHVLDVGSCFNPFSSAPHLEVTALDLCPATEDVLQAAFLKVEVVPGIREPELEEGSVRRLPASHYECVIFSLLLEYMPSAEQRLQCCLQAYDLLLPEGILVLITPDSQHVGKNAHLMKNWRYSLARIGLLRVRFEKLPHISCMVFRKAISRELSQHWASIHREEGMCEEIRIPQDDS
Experiment [3] concerns the target dSAMTOR (WT, full-length) (Drosophila melanogaster, UniProt Q9W138). Kind of experiment: ITC ligand binding, WT dSAMTOR. As to conditions: ITC, 25°C, WT dSAMTOR. The essentials:
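Full-length dSAMTOR was expressed as His6-SUMO fusion in E. coli BL21 (DE3), Ni-NTA purified, tag-cleaved, then gel-filtered into 10 mM Hepes pH 7.5, 150 mM NaCl, 1 mM DTT. ITC ran at 25°C: 20 × 2 µl injections of 1 mM SAM or SAH into 0.2 mM protein, discarding an initial 0.8 µl injection, with a buffer background titration. Single-site nonlinear least-squares fit gave ΔH, n and Kd.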

Experiment [4] concerns the target V66W/E67P mutant dSAMTOR (Drosophila melanogaster, UniProt Q9W138, E67P/V66W). Put plainly: ITC ligand binding, V66W/E67P dSAMTOR. As to conditions: ITC, 25°C, V66W/E67P dSAMTOR. The essentials:
as §1

The target of experiment [5] is L163A mutant dSAMTOR (Drosophila melanogaster, UniProt Q9W138, F163A). Put plainly: ITC ligand binding, L163A dSAMTOR. Conditions: 25°C, L163A dSAMTOR (text b27: F163A), ND = not detected. The essentials:
as §1

In experiment [6] the target is hSAMTOR. As to conditions: read-out: dissociation constant (Kd); cited from earlier work.
The target in experiment [7] is Y201A mutant dSAMTOR (Drosophila melanogaster, UniProt Q9W138, Y201A). Put plainly: ITC ligand binding, Y201A dSAMTOR. The essentials: as §1
Y201A mutant dSAMTOR, sequence (Q9W138 whole entry Y201A): as the sequence (Q9W138 whole entry D162A) above, with A162D, Y201A counted along it
Experiment [8] has as its target D150A mutant dSAMTOR (Drosophila melanogaster, UniProt Q9W138, D150A). Put plainly: ITC ligand binding, D150A dSAMTOR. As to conditions: 25°C, ND = not detected. A digest of the protocol: as §1
The target of experiment [9] is T1, hSAMTOR (WT) interaction with GATOR1-KICSTOR (Homo sapiens, UniProt Q1RMZ1).
T1 sequence (Q1RMZ1 1-405): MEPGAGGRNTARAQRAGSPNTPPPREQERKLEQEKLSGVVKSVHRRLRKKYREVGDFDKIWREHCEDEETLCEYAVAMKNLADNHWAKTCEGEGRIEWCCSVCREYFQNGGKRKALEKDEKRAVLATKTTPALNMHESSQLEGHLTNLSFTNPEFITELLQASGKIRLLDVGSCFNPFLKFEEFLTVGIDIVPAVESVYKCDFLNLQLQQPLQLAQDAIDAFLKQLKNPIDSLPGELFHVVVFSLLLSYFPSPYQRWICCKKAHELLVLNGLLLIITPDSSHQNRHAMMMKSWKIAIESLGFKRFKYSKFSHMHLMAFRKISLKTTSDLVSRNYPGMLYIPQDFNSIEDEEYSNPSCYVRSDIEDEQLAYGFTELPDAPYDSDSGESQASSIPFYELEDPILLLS
As to conditions: previous cell biology data; cited from earlier work.

Experiment [10] deals with L197A mutant dSAMTOR (Drosophila melanogaster, UniProt Q9W138, L197A). Put plainly: ITC ligand binding, L197A dSAMTOR. Conditions: 25°C, ND = not detected. A digest of the protocol: as §1
L197A mutant dSAMTOR, sequence (Q9W138 whole entry L197A): as the sequence (Q9W138 whole entry D162A) above, with A162D, L197A counted along it
For experiment [11], the target named is L151A mutant dSAMTOR (Drosophila melanogaster, UniProt Q9W138, L151A). Put plainly: ITC ligand binding, L151A dSAMTOR. Conditions: 25°C, ND = not detected. The essentials: as §1
L151A mutant dSAMTOR, sequence (Q9W138 whole entry L151A): as the sequence (Q9W138 whole entry D162A) above, with L151A, A162D counted along it
Experiment [12] concerns the target R73A mutant dSAMTOR (Drosophila melanogaster, UniProt Q9W138, R73A). Put plainly: ITC ligand binding, R73A dSAMTOR. As to conditions: 25°C, ND = not detected. The essentials:
as §1

The target in experiment [13] is N-terminal truncated dSAMTOR (Δ1-64) (Drosophila melanogaster, UniProt Q9W138). Put plainly: ITC ligand binding, Δ1-64 dSAMTOR. As to conditions: ITC, 25°C, Δ1-64 dSAMTOR. The essentials:
as §1

Experiment [14] has as its target M202A mutant dSAMTOR (Drosophila melanogaster, UniProt Q9W138, M202A). Put plainly: ITC ligand binding, M202A dSAMTOR. As to conditions: 25°C, ND = not detected. A digest of the protocol:
as §1

dSAMTOR (WT, full-length), sequence (Q9W138 whole entry, the tested form may be a part): as the sequence (Q9W138 whole entry D162A) above, with A162D counted along it
F135A mutant dSAMTOR, sequence (Q9W138 whole entry F135A, the tested form may be a part): as the sequence (Q9W138 whole entry D162A) above, with F135A, A162D counted along it
V66W/E67P mutant dSAMTOR, sequence (Q9W138 whole entry V66W/E67P): as the sequence (Q9W138 whole entry D162A) above, with V66W, E67P, A162D counted along it
N-terminal truncated dSAMTOR (Δ1-64), sequence (Q9W138 65-302, stated change not applied): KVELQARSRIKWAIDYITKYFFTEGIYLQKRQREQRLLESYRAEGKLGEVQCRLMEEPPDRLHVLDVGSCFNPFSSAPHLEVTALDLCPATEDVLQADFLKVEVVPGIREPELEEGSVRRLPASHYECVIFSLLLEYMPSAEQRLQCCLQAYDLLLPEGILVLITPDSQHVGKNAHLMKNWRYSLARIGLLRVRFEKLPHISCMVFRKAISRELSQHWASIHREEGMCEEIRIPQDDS
M202A mutant dSAMTOR, sequence (Q9W138 whole entry M202A): as the sequence (Q9W138 whole entry D162A) above, with A162D, M202A counted along it
R73A mutant dSAMTOR, sequence (Q9W138 whole entry R73A): as the sequence (Q9W138 whole entry D162A) above, with R73A, A162D counted along it
L163A mutant dSAMTOR, sequence (Q9W138 whole entry F163A): as the sequence (Q9W138 whole entry D162A) above, with A162D, F163A counted along it
D150A mutant dSAMTOR, sequence (Q9W138 whole entry D150A): as the sequence (Q9W138 whole entry D162A) above, with D150A, A162D counted along it

A word on the Kd: it is the constant that tells how readily two partners part at equilibrium. As for `Nc1ncnc2c1ncn2[C@@H]1O[C@H](CSCC[C@H](N)C(=O)O)[C@@H](O)[C@H]1O` [SAH, S-adenosyl-L-homocysteine], the “increase of binding affinity compared to the WT dSAMTOR” value in experiment [1] (F135A vs WT dSAMTOR) is less than 2 fold. Further, the Kd in experiment [1] (25°C, F135A dSAMTOR) was 4.76 ± 0.71 µM; in experiment [2], “completely abolish SAH binding”; in experiment [3], 8.7 ± 0.92 µM; in [4], 11.3 ± 0.37 µM; in [5] it was “completely abolish SAH binding”; in experiment [6], 4.6 µM. The Kd is 67.3 ± 6.03 µM in [7] (25°C, Y201A dSAMTOR); “completely abolish SAH binding” in experiment [8]; “completely abolish SAH binding” in experiment [10]; “completely abolish SAH binding” in experiment [11]; “completely abolish SAH binding” in experiment [12]; 13.1 ± 0.8 µM in [13]. Moreover, the Kd result in experiment [14] is given as “completely abolish SAH binding”. The TΔS is -5.27 kJ/mol in experiment [1] (25°C, F135A dSAMTOR); -12.5 kJ/mol in experiment [3]; 11.7 kJ/mol in experiment [7] (25°C, Y201A dSAMTOR); -33.8 kJ/mol in [13]. Moreover, the n value worked out at 0.80 ± 0.02 in experiment [1] (25°C, F135A dSAMTOR); 0.81 ± 0.09 in [3]; 1.02 ± 0.02 in experiment [4]; 0.74 ± 0.02 in [7] (25°C, Y201A dSAMTOR); 0.67 ± 0.04 in experiment [13]. Also, the ΔH in experiment [1] (25°C, F135A dSAMTOR) is -35.6 ± 2.13 kJ/mol; in experiment [3], -41.6 ± 6.19 kJ/mol; in [4], -21.3 ± 0.502 kJ/mol; in experiment [7] (25°C, Y201A dSAMTOR) it was -12.1 ± 0.711 kJ/mol; in experiment [13], -61.5 ± 4.39 kJ/mol. The “decrease of binding affinity compared to the WT dSAMTOR” value in experiment [7] (Y201A vs WT dSAMTOR) is given as 7.7 fold. The “effect of ligand binding on interaction of hSAMTOR with GATOR1-KICSTOR” value in experiment [9] is listed as “can disrupt the interaction of hSAMTOR with GATOR1-KICSTOR”.

`Nc1ncnc2c1ncn2[C@@H]1O[C@H](CO)[C@@H](O)[C@H]1O` [adenosine]: in experiment [3], the Kd entry is recorded as “no measurable binding”.

As to `CSCC[C@H](N)C(=O)O` [methionine], the Kd result in experiment [3] is given as “no measurable binding”.
